Activity calls are given as the source filed them.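 How the source made its calls, unless noted: active means viability at or below 30% in both replicate assays; inconclusive means viability at or below 30% in just one of the two assays; inactive means the rest.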
Legend:
[1] = reducers of endogenous Her2 protein level, primary screen, SKBR3 breast tumor cells, AlphaScreen, ATP viability (AID 461;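 active means Her2 level under about 52% in both replicate screens, with viability over 70% of control, limit read from the data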;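 on Her2 level: lower value means less Her2 protein in the cells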;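 on viability: percent of carrier control wells set as 100% viability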); details: 18-24 h, measured here: SKBR3 viability, ATP luminescence, at 10 µM
[2] = molecular target: Receptor tyrosine-protein kinase erbB-2 (Homo sapiens) (UniProt P04626); assay: as above; details: 18-24 h, at 10 µM, stronger effect = lower value
[3] = SK-BR-3 cell growth inhibitors, pilot screen, 24 h, human (AID 572;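 active means viability at or below 10% of carrier control in both of two separate runs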;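 further: compound exposure lasted between 18 and 24 h rather than exactly 24 h; 100% = carrier-treated control wells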); details: SK-BR-3 viability, CellTiter-Glo luminescence, at 10 µM, stronger effect = lower value
[4] = HUVEC growth inhibition – cell-based, human, primary screen (AID 575); details: HUVEC proliferation, CellTiter-Glo luminescence, 72 h; at 10 µM; stronger effect = lower value;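 further: 100% = median of untreated cell wells with 0.1% DMSO on each plate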
In short: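 Timing: 72 h treatment at 37 °C; material: HUVEC primary cells; technique: CellTiter-Glo luminescence measuring cellular ATP; controls: vehicle and MePR control wells; measure: percent of median DMSO-control luminescence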

[5] = growth inhibitors of H69AR lung tumor, primary screen, human, duplicate replicates (AID 580;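 active means viability at or under a set limit in both replicates, limit being median viability minus 3 SD, cut at about 48% in these data, passing the limit was not always enough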;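 further: 100% = mean luminescence of untreated wells and 0% = no signal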); details: H69AR lung tumor cells viability, ATP luminescence, 72 h; at 10 µM; stronger effect = lower value
[6] = reversal of MRP1-mediated doxorubicin resistance, pilot screen, H69AR cells, doxorubicin co-treatment (AID 601;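 active means viability loss from added drug above about 55%, and viability with drug at most 40%, in both replicates, limit read from the data, passing the limit was not always enough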); details: CellTiter-Glo, 72 h, at 10 µM; for differential viability (reversal): stronger effect = higher value
[7] = 384-well plate pilot, post-Golgi transport modulator project, inhibition of yeast transport mutant growth (AID 636; in the data active means inhibition above about 31%); details: absorbance 615 nm, about 18 h, stronger effect = higher value
[8] = growth suppression of yeast trafficking mutant, preliminary HTS, modulators of trafficking downstream of Golgi apparatus project, 1536-format plate, OD 615 nm (AID 637; in the data active means inhibition above about 30%); details: yeast transport mutant growth, absorbance 615 nm, 18 h; stronger effect = higher value
[9] = H69AR cells + 2 uM doxorubicin, measured here: viability with 2 uM doxorubicin, stronger effect = lower value
[10] = H69AR cells, compound alone cytotoxicity

Sequence of Receptor tyrosine-protein kinase erbB-2 (Homo sapiens) (P04626 whole entry, looked up): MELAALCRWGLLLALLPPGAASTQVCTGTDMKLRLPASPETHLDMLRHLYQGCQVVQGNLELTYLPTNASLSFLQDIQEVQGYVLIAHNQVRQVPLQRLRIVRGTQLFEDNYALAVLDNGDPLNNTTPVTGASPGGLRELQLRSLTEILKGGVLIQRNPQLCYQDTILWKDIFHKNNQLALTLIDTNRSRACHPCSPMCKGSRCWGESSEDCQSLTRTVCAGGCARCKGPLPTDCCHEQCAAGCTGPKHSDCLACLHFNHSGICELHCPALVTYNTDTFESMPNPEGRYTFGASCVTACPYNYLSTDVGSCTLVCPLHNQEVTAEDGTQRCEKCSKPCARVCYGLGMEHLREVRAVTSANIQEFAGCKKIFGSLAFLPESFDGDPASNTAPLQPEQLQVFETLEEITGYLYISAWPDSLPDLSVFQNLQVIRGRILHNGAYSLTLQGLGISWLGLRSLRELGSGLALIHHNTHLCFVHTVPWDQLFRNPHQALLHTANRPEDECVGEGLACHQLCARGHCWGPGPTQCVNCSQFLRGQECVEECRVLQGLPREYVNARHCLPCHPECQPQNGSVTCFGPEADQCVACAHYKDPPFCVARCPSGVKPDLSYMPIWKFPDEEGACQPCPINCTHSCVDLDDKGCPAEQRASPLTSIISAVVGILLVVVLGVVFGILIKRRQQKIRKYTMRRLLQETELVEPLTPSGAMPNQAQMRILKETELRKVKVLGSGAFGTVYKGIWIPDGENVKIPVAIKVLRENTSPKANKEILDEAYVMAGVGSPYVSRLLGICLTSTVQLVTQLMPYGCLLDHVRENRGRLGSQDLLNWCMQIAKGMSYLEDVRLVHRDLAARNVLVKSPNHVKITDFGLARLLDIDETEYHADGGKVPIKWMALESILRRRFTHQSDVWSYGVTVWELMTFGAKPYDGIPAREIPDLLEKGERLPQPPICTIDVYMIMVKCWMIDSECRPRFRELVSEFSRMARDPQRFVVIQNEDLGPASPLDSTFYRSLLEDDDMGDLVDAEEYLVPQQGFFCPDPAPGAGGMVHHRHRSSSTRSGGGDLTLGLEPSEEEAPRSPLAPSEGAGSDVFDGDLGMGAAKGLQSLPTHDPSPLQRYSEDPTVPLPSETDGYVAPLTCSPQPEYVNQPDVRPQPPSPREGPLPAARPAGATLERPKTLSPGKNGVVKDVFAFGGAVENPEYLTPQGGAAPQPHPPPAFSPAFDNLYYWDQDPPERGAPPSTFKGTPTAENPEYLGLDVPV

Structure (SMILES)	viability [1]	Her2 level [2]	viability [3]	viability [4]	viability [5]	differential viability (reversal) ([6]; H69AR cells + 2 uM doxorubicin)	viability [6, 9]	viability [6, 10]	inhibition [7]	inhibition [8]
O=C(CCc1ccccc1)Nc1ccncc1	110%	119% (inactive)	110% (inactive)	103% (inactive)	97.8% (inactive)	5.17% (inactive)	92.6%	97.8%	0.65% (inactive)	-5.33% (inactive)
CCOC(=O)c1sc(NC(=O)CNC(=O)Cn2cnc3sc(C)c(C)c3c2=O)nc1C	94%	88.5% (inactive)	94% (inactive)	93.4% (inactive)	104% (inactive)	7.01% (inactive)	96.7%	104%	1.18% (inactive)	2.26% (inactive)
Cc1oc2c(CN3CCOCC3)c(O)ccc2c(=O)c1-c1ccc(Br)cc1	85%	114% (inactive)	85% (inactive)	91.8% (inactive)	90.4% (inactive)	4.38% (inactive)	86%	90.4%	-0.91% (inactive)	-2.67% (inactive)
CN(C(=O)c1ccc2c(=O)n3c(nc2c1)CCCCC3)c1ccccc1	96.5%	91% (inactive)	96.5% (inactive)	97.5% (inactive)	102% (inactive)	0.655% (inactive)	101%	102%	-7.26% (inactive)	2.54% (inactive)
Nc1nnc(C(=O)c2ccccc2N)s1	108%	91% (inactive)	108% (inactive)	102% (inactive)	96.3% (inactive)	5.43% (inactive)	90.9%	96.3%	-1.04% (inactive)	3.93% (inactive)
C=CCn1c(C)cc(C(=O)CSc2nc3ccccc3c(=O)[nH]2)c1C	90.5%	92.5% (inactive)	90.5% (inactive)	61.5% (inactive)	77.8% (inactive)	-4.06% (inactive)	81.8%	77.8%	54.1% (active)	37.6% (active)
Cn1c(SCC(=O)O)nnc1C1CCCCC1	102%	110% (inactive)	102% (inactive)	99.7% (inactive)	92.7% (inactive)	-1.2% (inactive)	93.9%	92.7%	0.27% (inactive)	8.85% (inactive)
CC(=O)N1C(=O)C2(C(C#N)=C(N)Oc3cc(C)oc(=O)c32)c2ccccc21 (stereo not given)	95.5%	112% (inactive)	95.5% (inactive)	95.9% (inactive)	88.1% (inactive)	7.52% (inactive)	80.6%	88.1%	1.84% (inactive)	-2.91% (inactive)
CC1(C)NC(=O)N(CC(O)CN(Cc2ccccc2)Cc2ccccc2)C1=O (stereo not given)	78%	78.5% (inactive)	78% (inactive)	108% (inactive)	92.6% (inactive)	13.7% (inactive)	78.9%	92.6%	-4.59% (inactive)	-10.2% (inactive)
Cc1onc(-c2ccccc2Cl)c1C(=O)Nc1cccnc1	102%	72% (inactive)	102% (inactive)	103% (inactive)	95.6% (inactive)	1.41% (inactive)	94.2%	95.6%	-7.57% (inactive)	-1.31% (inactive)
c1ccc(-c2nnc(-c3ccco3)n2-c2ccccc2)cc1	81.5%	78% (inactive)	81.5% (inactive)	87% (inactive)	88.1% (inactive)	-10.6% (inactive)	98.6%	88.1%	-6.08% (inactive)	3.61% (inactive)
O=C(NCCCNC(=O)c1ccccn1)c1ccccn1	106%	75% (inactive)	106% (inactive)	79.6% (inactive)	91.5% (inactive)	-0.68% (inactive)	92.1%	91.5%	-5.89% (inactive)	-3.49% (inactive)
CC(=O)Nc1cc2c(nc1C)nc(C)n2Cc1ccc(Br)cc1	76%	88% (inactive)	76% (inactive)	90% (inactive)	108% (inactive)	12.7% (inactive)	95.3%	108%	-4.4% (inactive)	0.33% (inactive)
O=C(CS(=O)CC(=O)Nc1cccc2c1CCCC2)Nc1ccc(F)cc1 (stereo not given)	114%	103% (inactive)	114% (inactive)	88.3% (inactive)	102% (inactive)	4.67% (inactive)	97.8%	102%	-6.93% (inactive)	4.1% (inactive)
COc1ccccc1N1CCN(c2nc3ccccc3nc2C(C#N)C(=O)OC(C)C)CC1 (stereo not given)	77%	112% (inactive)	77% (inactive)	71.6% (inactive)	80.3% (inactive)	3.12% (inactive)	77.2%	80.3%	1.58% (inactive)	-1.82% (inactive)
O=C1C2CC=CCC2C(=O)N1c1ccc(Cc2ccncc2)cc1 (stereo not given)	88%	96.5% (inactive)	88% (inactive)	83.8% (inactive)	100% (inactive)	2.21% (inactive)	97.8%	100%	0.78% (inactive)	-5.74% (inactive)
COc1ccc(Cn2c(CCCO)nc3ccccc32)cc1OC	98.5%	97.5% (inactive)	98.5% (inactive)	105% (inactive)	102% (inactive)	14.2% (inactive)	88%	102%	-7.67% (inactive)	-3.17% (inactive)
CC(=O)N(C(C)=O)c1c(C#N)c(C)n(-c2ccccc2)c1C(=O)c1ccccc1	86.5%	88% (inactive)	86.5% (inactive)	78.4% (inactive)	77.9% (inactive)	-9.1% (inactive)	87%	77.9%	-2.53% (inactive)	-2.58% (inactive)
CCS(=O)(=O)N1CCC(C(=O)NC2CCCCCCC2)CC1	98%	110% (inactive)	98% (inactive)	108% (inactive)	97.5% (inactive)	7.86% (inactive)	89.6%	97.5%	-0.51% (inactive)	-1.5% (inactive)
CCn1c(SCC(=O)NCc2ccco2)nc2c(c1=O)SC(C)C2 (stereo not given)	95%	91% (inactive)	95% (inactive)	103% (inactive)	91.3% (inactive)	-0.41% (inactive)	91.7%	91.3%	-4.4% (inactive)	-0.98% (inactive)
CCn1c(=O)cc(OCC(=O)Nc2cc(C)ccn2)c2ccccc21	80%	77% (inactive)	80% (inactive)	73.9% (inactive)	86.4% (inactive)	-3.33% (inactive)	89.7%	86.4%	-2.89% (inactive)	-0.55% (inactive)
CCc1cc2ccc(C)cc2nc1SCC(=O)N1CCN(C(=O)c2ccco2)CC1	112%	82% (inactive)	112% (inactive)	70.1% (inactive)	64.5% (inactive)	-5.54% (inactive)	70%	64.5%	-3.82% (inactive)	-0.18% (inactive)
COC(=O)COc1nc(C)c(Br)c(OC)n1	96.5%	99% (inactive)	96.5% (inactive)	105% (inactive)	116% (inactive)	25.9% (inactive)	90%	116%	-3.95% (inactive)	7.54% (inactive)
COCCNC(=O)C1CCCN(c2ncccn2)C1 (stereo not given)	93%	79% (inactive)	93% (inactive)	98.8% (inactive)	89.8% (inactive)	-8.68% (inactive)	98.5%	89.8%	-7.81% (inactive)	1.27% (inactive)
COC(=O)c1sc2ccccc2c1NC(=O)c1cccs1	97.5%	99.5% (inactive)	97.5% (inactive)	82.1% (inactive)	82.1% (inactive)	-17.2% (inactive)	99.3%	82.1%	-2.08% (inactive)	-5.87% (inactive)
CN(C)CCN1C(=O)c2oc3ccc(Cl)cc3c(=O)c2C1c1cccc(Br)c1 (stereo not given)	102%	72.5% (inactive)	102% (inactive)	87.9% (inactive)	77.1% (inactive)	2.96% (inactive)	74.2%	77.1%	-1.17% (inactive)	-5.5% (inactive)
COc1ccc(C2=Nn3c(nnc3-c3ccccc3)SC2)cc1OC	124%	101% (inactive)	124% (inactive)	78.1% (inactive)	81.7% (inactive)	2.4% (inactive)	79.3%	81.7%	-4.47% (inactive)	5.65% (inactive)
O=C(NCc1nnc(SCC(=O)N2CCCCCC2)o1)c1ccco1	104%	100% (inactive)	104% (inactive)	101% (inactive)	111% (inactive)	18.3% (inactive)	92.8%	111%	-4.27% (inactive)	-0.48% (inactive)
NC(=O)CSc1nnc(-c2ccc(O)cc2)n1Cc1ccco1	108%	102% (inactive)	108% (inactive)	105% (inactive)	98.6% (inactive)	9.33% (inactive)	89.3%	98.6%	-6% (inactive)	4.68% (inactive)

Source: PubChem BioAssay
